Source: ChEMBL document CHEMBL1921722, “In vitro and in vivo evaluation of select kahalalide F analogs with antitumor and antifungal activities” (Bioorg Med Chem, 2011)
Activity calls are given as the source filed them.

Key:
[1] = system: DU-145; test: Cytotoxicity against human DU145 cells by sulforhodamine B assay; format: functional
Procedure, shortened: (§1)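 Run by the NCI Developmental Therapeutics Program on its 60-line human tumour cell panel using the standard procedure. Compounds went through a single-concentration prescreen first, and those active by NCI criteria went on to a five-concentration growth-inhibition test. GI50 is the concentration that cuts growth of treated cells to half that of untreated control cells.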

[2] = system: Malme-3M; test: Cytotoxicity against human MALME-3M cells assessed as cell growth at 8 nM by sulforhodamine B assay relative to control; format: functional; conditions: read-out: Activity
[3] = system: KM12; test: Cytotoxicity against human KM12 cells assessed as cell growth at 8 nM by sulforhodamine B assay relative to control; format: functional; conditions: read-out: Activity
[4] = system: HCT-15; test: Cytotoxicity against human HCT15 cells assessed as cell growth at 8 nM by sulforhodamine B assay relative to control; format: functional; conditions: read-out: Activity
[5] = system: NCI-H226; test: Cytotoxicity against human NCI-H226 cells assessed as cell growth at 8 nM by sulforhodamine B assay relative to control; format: functional; conditions: read-out: Activity
[6] = system: Staphylococcus aureus; test: Antimicrobial activity against methicillin-resistant Staphylococcus aureus ATCC 43300 by CLSI method; format: functional, organism-based
[7] = system: RPMI-8226; test: Cytotoxicity against human RPMI8226 cells assessed as cell growth at 8 nM by sulforhodamine B assay relative to control; format: functional; conditions: read-out: Activity
[8] = system: HL-60(TB); test: Cytotoxicity against human HL-60(TB) cells assessed as cell growth at 8 nM by sulforhodamine B assay relative to control; format: functional; conditions: read-out: Activity
[9] = system: OVCAR-3; test: Cytotoxicity against human OVCAR3 cells assessed as cell growth at 8 nM by sulforhodamine B assay relative to control; format: functional; conditions: read-out: Activity
[10] = system: NCI/ADR-RES; test: Cytotoxicity against human NCI/ADR-RES cells assessed as cell growth at 8 nM by sulforhodamine B assay relative to control; format: functional; conditions: read-out: Activity
[11] = system: MDA-MB-231; test: Cytotoxicity against human MDA-MB-231 cells assessed as cell growth at 8 nM by sulforhodamine B assay relative to control; format: functional; conditions: read-out: Activity
[12] = system: K562; test: Cytotoxicity against human K562 cells assessed as cell growth at 80 nM by sulforhodamine B assay relative to control; format: functional; conditions: read-out: Activity
[13] = system: U-251; test: Cytotoxicity against human U251 cells assessed as cell growth at 80 nM by sulforhodamine B assay relative to control; format: functional; conditions: read-out: Activity
[14] = system: DU-145; test: Cytotoxicity against human DU145 cells assessed as cell growth at 80 nM by sulforhodamine B assay relative to control; format: functional; conditions: read-out: Activity
[15] = system: NCI/ADR-RES; test: Cytotoxicity against human NCI/ADR-RES cells assessed as cell growth at 80 nM by sulforhodamine B assay relative to control; format: functional; conditions: read-out: Activity
[16] = system: NCI-H226; test: Cytotoxicity against human NCI-H226 cells assessed as cell growth at 800 nM by sulforhodamine B assay relative to control; format: functional; conditions: read-out: Activity
[17] = system: NCI-H460; test: Cytotoxicity against human NCI-H460 cells assessed as cell growth at 800 nM by sulforhodamine B assay relative to control; format: functional; conditions: read-out: Activity
[18] = system: SK-OV-3; test: Cytotoxicity against human SKOV3 cells assessed as cell growth at 800 nM by sulforhodamine B assay relative to control; format: functional; conditions: read-out: Activity
[19] = system: SN12C; test: Cytotoxicity against human SN12C cells assessed as cell growth at 800 nM by sulforhodamine B assay relative to control; format: functional; conditions: read-out: Activity
[20] = system: TK-10; test: Cytotoxicity against human TK10 cells assessed as cell growth at 800 nM by sulforhodamine B assay relative to control; format: functional; conditions: read-out: Activity
[21] = system: SR; test: Cytotoxicity against human SR cells assessed as cell growth at 8 uM by sulforhodamine B assay relative to control; format: functional; conditions: read-out: Activity
[22] = system: EKVX; test: Cytotoxicity against human EKVX cells assessed as cell growth at 8 uM by sulforhodamine B assay relative to control; format: functional; conditions: read-out: Activity
[23] = system: COLO 205; test: Cytotoxicity against human COLO205 cells assessed as cell growth at 8 uM by sulforhodamine B assay relative to control; format: functional; conditions: read-out: Activity
Procedure, shortened: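 Run at NCI in the DTP 60-cell-line human tumor panel by standard procedure. Compounds were first screened at a single concentration, then tested at five tenfold-spaced concentrations. GI50 is the concentration reducing treated-cell growth to half that of untreated controls; TGI is the concentration completely halting growth.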

[24] = system: SF-539; test: Cytotoxicity against human SF539 cells assessed as cell growth at 8 uM by sulforhodamine B assay relative to control; format: functional; conditions: read-out: Activity
[25] = system: SNB-19; test: Cytotoxicity against human SNB19 cells assessed as cell growth at 8 uM by sulforhodamine B assay relative to control; format: functional; conditions: read-out: Activity
[26] = system: SK-MEL-2; test: Cytotoxicity against human SK-MEL-2 cells assessed as cell growth at 8 uM by sulforhodamine B assay relative to control; format: functional; conditions: read-out: Activity
[27] = system: UACC-62; test: Cytotoxicity against human UACC62 cells assessed as cell growth at 8 uM by sulforhodamine B assay relative to control; format: functional; conditions: read-out: Activity
[28] = system: RPMI-8226; test: Cytotoxicity against human RPMI8226 cells assessed as cell growth at 80 uM by sulforhodamine B assay relative to control; format: functional; conditions: read-out: Activity
[29] = system: NCI-H226; test: Cytotoxicity against human NCI-H226 cells assessed as cell growth at 80 uM by sulforhodamine B assay relative to control; format: functional; conditions: read-out: Activity
[30] = system: M14; test: Cytotoxicity against human M14 cells assessed as cell growth at 80 uM by sulforhodamine B assay relative to control; format: functional; conditions: read-out: Activity
[31] = system: SK-MEL-5; test: Cytotoxicity against human SK-MEL-5 cells assessed as cell growth at 80 uM by sulforhodamine B assay relative to control; format: functional; conditions: read-out: Activity
[32] = system: SK-OV-3; test: Cytotoxicity against human SKOV3 cells assessed as cell growth at 80 uM by sulforhodamine B assay relative to control; format: functional; conditions: read-out: Activity
[33] = system: RXF 393; test: Cytotoxicity against human RXF393 cells assessed as cell growth at 80 uM by sulforhodamine B assay relative to control; format: functional; conditions: read-out: Activity
[34] = system: DU-145; test: Cytotoxicity against human DU145 cells assessed as cell growth at 80 uM by sulforhodamine B assay relative to control; format: functional; conditions: read-out: Activity
[35] = system: HL-60(TB); test: Cytotoxicity against human HL-60(TB) cells by sulforhodamine B assay; format: functional; conditions: for TGI: read-out: pTGI (converted)
Procedure, shortened: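 NCI Developmental Therapeutics Program 60-cell-line human tumor panel, standard procedure. Single-concentration prescreen first; active compounds then tested at five concentrations. GI50 is the concentration reducing growth of treated cells to half that of untreated controls.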

[36] = system: SR; test: Cytotoxicity against human SR cells by sulforhodamine B assay; format: functional; conditions: for TGI: read-out: pTGI (converted)
Procedure, shortened: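 NCI Developmental Therapeutics Program 60-cell-line human tumor panel screen, run at NCI. A single-concentration pre-screen was followed by a five-concentration dose-response in 10-fold steps. GI50 is the concentration that reduces growth of treated cells to half that of untreated control cells. TGI is the concentration that completely halts growth.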

[37] = system: EKVX; test: Cytotoxicity against human EKVX cells by sulforhodamine B assay; format: functional; conditions: for TGI: read-out: pTGI (converted); procedure, shortened: as §1
[38] = system: HCT-15; test: Cytotoxicity against human HCT15 cells by sulforhodamine B assay; format: functional; procedure, shortened: as §1
[39] = read-out: pLC50 (the source's name) (converted)

## C/C=C1\NC(=O)[C@H](Cc2ccccc2)NC(=O)[C@@H](C(C)C)NC(=O)[C@@H]([C@@H](C)CC)NC(=O)[C@H](NC(=O)[C@H](NC(=O)[C@H](CCCNCc2ccc(F)c(C)c2)NC(=O)[C@H]2CCCN2C(=O)[C@H](NC(=O)[C@@H](NC(=O)[C@@H](NC(=O)[C@H](NC(=O)CCCC(C)C)C(C)C)[C@@H](C)O)C(C)C)C(C)C)[C@@H](C)CC)[C@@H](C)OC(=O)[C@H](C(C)C)NC1=O
[1]
  LC50: 468 nM
[1]; read-out: GI50
  GI50: 123 nM
[1]; read-out: TGI
  TGI: 240 nM
[1]; read-out: pGI50 (converted)
  GI50: 123 nM
[1]; read-out: pTGI (converted)
  TGI: 240 nM
[2]
  growth at 0.008 µM: 108%
[3]
  growth at 0.008 µM: 107%
[4]
  growth at 0.008 µM: 100%
[5]
  growth at 0.008 µM: 101%
[6]
  Activity: inactive
[7]
  growth at 0.008 µM: 128%
[8]
  growth at 0.008 µM: 91%
[9]
  growth at 0.008 µM: 105%
[10]
  growth at 0.008 µM: 105%
[11]
  growth at 0.008 µM: 101%
[12]
  growth at 0.08 µM: 106%
[13]
  growth at 0.08 µM: 100%
[14]
  growth at 0.08 µM: 87%
[15]
  growth at 0.08 µM: 88%
[16]
  growth at 0.8 µM: 98%
[17]
  growth at 0.8 µM: 104%
[18]
  growth at 0.8 µM: -46%
[19]
  growth at 0.8 µM: 87%
[20]
  growth at 0.8 µM: 101%
[21]
  growth at 8 µM: -50%
[22]
  growth at 8 µM: -82%
[23]
  growth at 8 µM: -76%
[24]
  growth at 8 µM: -93%
[25]
  growth at 8 µM: -84%
[26]
  growth at 8 µM: -80%
[27]
  growth at 8 µM: -98%
[28]
  growth at 80 µM: -21%
[29]
  growth at 80 µM: -18%
[30]
  growth at 80 µM: -49%
[31]
  growth at 80 µM: -100%
[32]
  growth at 80 µM: -75%
[33]
  growth at 80 µM: -79%
[34]
  growth at 80 µM: -91%
[35]
  GI50: 1580 nM
  TGI: 3090 nM
[36]
  GI50: 1580 nM
  LC50: > 75900 nM
  TGI: 3470 nM
[37]
  GI50: 759 nM
  TGI: 1820 nM
[37]; [39]
  CC50: 4370 nM
[38]
  LC50: 1380 nM
[38]; read-out: GI50
  GI50: 181 nM
[38]; read-out: TGI
  TGI: 419 nM
[38]; read-out: pGI50 (converted)
  GI50: 182 nM
[38]; read-out: pTGI (converted)
  TGI: 417 nM

## C/C=C1\NC(=O)[C@H](Cc2ccccc2)NC(=O)[C@@H](C(C)C)NC(=O)[C@@H]([C@@H](C)CC)NC(=O)[C@H](NC(=O)[C@H](NC(=O)[C@H](CCCNCc2ccc(N3CCOCC3)cc2)NC(=O)[C@H]2CCCN2C(=O)[C@H](NC(=O)[C@@H](NC(=O)[C@@H](NC(=O)[C@H](NC(=O)CCCC(C)C)C(C)C)[C@@H](C)O)C(C)C)C(C)C)[C@@H](C)CC)[C@@H](C)OC(=O)[C@H](C(C)C)NC1=O
[1]
  LC50: 513 nM
[1]; read-out: GI50
  GI50: 128 nM
[1]; read-out: TGI
  TGI: 257 nM
[1]; read-out: pGI50 (converted)
  GI50: 129 nM
[1]; read-out: pTGI (converted)
  TGI: 257 nM
[2]
  growth at 0.008 µM: 100%
[3]
  growth at 0.008 µM: 106%
[4]
  growth at 0.008 µM: 98%
[5]
  growth at 0.008 µM: 94%
[6]
  Activity: inactive
[7]
  growth at 0.008 µM: 111%
[8]
  growth at 0.008 µM: 94%
[9]
  growth at 0.008 µM: 100%
[10]
  growth at 0.008 µM: 104%
[11]
  growth at 0.008 µM: 95%
[12]
  growth at 0.08 µM: 100%
[13]
  growth at 0.08 µM: 103%
[14]
  growth at 0.08 µM: 89%
[15]
  growth at 0.08 µM: 82%
[16]
  growth at 0.8 µM: 104%
[17]
  growth at 0.8 µM: 104%
[18]
  growth at 0.8 µM: -35%
[19]
  growth at 0.8 µM: 86%
[20]
  growth at 0.8 µM: 104%
[21]
  growth at 8 µM: 15%
[22]
  growth at 8 µM: -76%
[23]
  growth at 8 µM: -73%
[24]
  growth at 8 µM: -89%
[25]
  growth at 8 µM: -70%
[26]
  growth at 8 µM: -74%
[27]
  growth at 8 µM: -100%
[28]
  growth at 80 µM: -29%
[29]
  growth at 80 µM: -26%
[30]
  growth at 80 µM: -69%
[31]
  growth at 80 µM: -56%
[32]
  growth at 80 µM: -23%
[33]
  growth at 80 µM: -27%
[34]
  growth at 80 µM: -73%
[35]
  GI50: 1860 nM
  TGI: 5250 nM
[35]; [39]
  CC50: > 75900 nM
[36]
  GI50: 3020 nM
  LC50: > 75900 nM
  TGI: 36300 nM
[37]
  GI50: 776 nM
  TGI: 1910 nM
[38]; read-out: GI50
  GI50: 264 nM
[38]; read-out: TGI
  TGI: 814 nM
[38]; read-out: pGI50 (converted)
  GI50: 263 nM
[38]; read-out: pTGI (converted)
  TGI: 813 nM
